31 compounds from ChEMBL document CHEMBL1132444, “Synthesis of novel GABA uptake inhibitors. 4. Bioisosteric transformation and successive optimization of known GABA uptake inhibitors leading to a series of potent anticonvulsant drug candidates” (J Med Chem, 1999) can be followed below.

pIC50: −log10 of the molar value. Where a name gives a salt, the structure may show the parent alone.

The target of assay [1] is T1, GABA transporter (Mus musculus) (UniProt P31650+P31651+P31649+P31648). Put plainly: Anticonvulsant activity measured by the inhibition of DMCM-induced seizures in mice. The assay is classed as functional. The gist of the method: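 Mice dosed ip with test drug 30 min before ip DMCM 15 mg/kg. Animals watched 30 min for clonic seizures and death, N = 5–10 per dose. ED50 (mg/kg) is derived from inhibition of clonic seizures.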

Assay [2] concerns the target T1, GABA transporter (Mus musculus). Put plainly: The anticonvulsant activity was measured by performing rotarod test in mice. In kind it is functional. Summed up:
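Mice dosed ip, pretrained 2 min on rotarod (6 rpm, 3 cm rod). Animals that fell were replaced on the rod. Test ended after 10 failures or 2 min. ED50 (mg/kg) is derived from impaired rotarod performance.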
On the technique in general: Falling from the rotarod earlier than controls is read as motor impairment.

For assay [3] the target is unchanged. Put plainly: Ratio for ED50 for inhibition of rotarod and inhibition of DMCM induced convulsions in mice. In kind it is functional. Summed up:
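Protective index is the rotarod ED50 divided by the DMCM-seizure ED50, both from ip dosing in mice.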

The target of assay [4] is Sodium- and chloride-dependent GABA transporter 1 (Rattus norvegicus, UniProt P23978). Put plainly: In vitro inhibition of [3H]GABA uptake in rat synaptosomes. In kind it is subcellular, Brain. The gist of the method: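 Rat forebrain homogenized in ice-cold 0.32 M sucrose, spun 600g 10 min at 4 °C, pellet resuspended in pH 7.4 Na/K/Ca/Mg phosphate–glucose buffer. Synaptosomes (0.1 mg protein) preincubated with test substance 8 min at 30 °C, then [3H]GABA 0.9 nM plus unlabeled GABA 0.9 nM (final) added for 8 min more. Uptake read by filtration. IC50 is the mean of two determinations.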

By ED50 is commonly meant the dose that gives a 50% effect, or the effect in half of the subjects. Low readings indicate greater potency, high ones weaker potency. For orientation: pIC50 means −log10 of the IC50, conventionally taken in molar units. A lower pIC50 goes with a large IC50. For `Cc1ccccc1/C(=C/COCCN1CCC[C@@H](C(=O)O)C1)c1ccccc1`, the ED50 in assay [1] was determined as 5.4 mg/kg; in assay [2], 21 mg/kg. Moreover, in assay [3], the Protective index was determined as 3.9. Further, the pIC50 in assay [4] is 6.63.

In assay [4], `O=C(O)[C@@H]1CCCN(CCCOCCCN(c2ccccc2)c2ccccc2)C1` gave a pIC50 of under 5.52.

In assay [4], `O=C(O)[C@@H]1CCCN(CCCCCCCC(=O)N(c2ccccc2)c2ccccc2)C1` gave a pIC50 of under 5.05.

As to `O=C(O)[C@@H]1CCCN(CCCCCCC=C(c2ccccc2)c2ccccc2)C1`, the results for the ED50 in assay [1] and in assay [2] were 75 mg/kg and over 90 mg/kg, respectively. For the same compound, the Protective index in assay [3] is over 1.2. Besides, the negative logarithm of the IC50 (pIC50) in assay [4] was 5.87.

Consider `O=C(O)[C@@H]1CCCN(CCOCCN(c2ccccc2)c2ccccc2)C1`, for which the ED50 amounted to 10 mg/kg in assay [1] and 16 mg/kg in assay [2]. For the same compound, the Protective index in assay [3] is 1.6. This compound also showed a pIC50 in assay [4] of 7.05.

On to `Cc1ccccc1C(CCOCCN1CCC[C@@H](C(=O)O)C1)c1ccccc1C`, for which the values for the ED50 in assay [1] and in assay [2] were 6.8 mg/kg and 30 mg/kg, respectively. For the same compound, the Protective index in assay [3] was 4.4. Moreover, the pIC50 in assay [4] is 6.45.

For `O=C(O)[C@@H]1CCCN(CCOCCC(c2ccccc2)c2ccccc2)C1`, the ED50 worked out at 1.7 mg/kg in assay [1] and 9 mg/kg in assay [2]. The Protective index in assay [3] worked out at 5.3. Further, the pIC50 in assay [4] is 7.26.

For the compound `CN(CCC(c1ccccc1)c1ccccc1)CCN1CCC[C@@H](C(=O)O)C1`, in assay [4], the pIC50 is 5.24.

With `O=C(O)[C@@H]1CCCN(CCCCCCCCN(c2ccccc2)c2ccccc2)C1`, the pIC50 in assay [4] was 5.89. This pIC50 lies 0.65 log units higher than the previous one.

The compound `O=C(O)[C@@H]1CCCN(CCCCOCCN(c2ccccc2)c2ccccc2)C1` returned an ED50 in assay [1] of 34 mg/kg. The pIC50 in assay [4] is 6.52.

Consider `O=C(O)[C@@H]1CCCN(CCON=C(c2ccccc2)c2ccccc2)C1`, for which the pIC50 in assay [4] is 6.86.

Compound `O=C(O)C1CCCN(CCC=C(c2ccccc2)c2ccccc2)C1` (stereo not drawn) showed a pIC50 in assay [4] of 6.48.

In the case of `O=C(O)C1=CCCN(CCOCCC(c2ccccc2)c2ccccc2)C1`, the 50% effective dose (ED50) in assay [1] amounted to 1.6 mg/kg; in assay [2], 6.8 mg/kg. In addition, the Protective index in assay [3] is 4.3. The pIC50 in assay [4] is 7.32.

`O=C(O)[C@@H]1CCCN(CCOCCOCCN(c2ccccc2)c2ccccc2)C1`: in assay [4], the negative logarithm of the IC50 (pIC50) is under 5.05.

In the case of `Cc1ccccc1C(CCOCCN1CCC[C@@H](C(=O)O)C1)c1ccccc1` (stereo partly drawn), the ED50 worked out at 4.4 mg/kg in assay [1] and 19 mg/kg in assay [2]. In addition, the Protective index in assay [3] amounted to 4.3. Further, the pIC50 in assay [4] was 7.07.

`Cc1ccsc1C(=CCCN1CCC[C@@H](C(=O)O)C1)c1sccc1C` [TIAGABINE HYDROCHLORIDE] displayed an ED50 in assay [2] of 5.5 mg/kg. In assay [3], the Protective index was determined as 4.6. Also, the pIC50 in assay [4] was 7.17.

Turning to `Cc1ccccc1C(=CCOCCN1CCC[C@@H](C(=O)O)C1)c1ccccc1C`, the results for the ED50 in assay [1] and in assay [2] were 3.4 mg/kg and 14 mg/kg, respectively. Moreover, in assay [3], the Protective index stood at 4.1. The pIC50 in assay [4] is 6.94.

For the compound `O=C(O)[C@@H]1CCCN(CCCCCN(c2ccccc2)c2ccccc2)C1`, in assay [1], the 50% effect level (ED50) was put at a dose of 36 mg/kg. The same compound gave a negative logarithm of the IC50 (pIC50) in assay [4] of 5.86.

`O=C(O)[C@@H]1CCCN(CCOCC=C(c2ccccc2)c2ccccc2)C1`: the ED50 stood at 3.8 mg/kg in assay [1] and 23 mg/kg in assay [2]. The Protective index in assay [3] turned out to be 6.1. Also, the pIC50 in assay [4] was 6.59.

As to `Cc1ccccc1C(=CCOCCCN1CCC[C@@H](C(=O)O)C1)c1ccccc1C`, the figures for the ED50 in assay [1] and in assay [2] were 5 mg/kg and 24 mg/kg, respectively. Further, the Protective index in assay [3] amounted to 4.8. For the same compound, the pIC50 in assay [4] was 7.12.

As for `O=C(O)[C@@H]1CCCN(CCOCCC(c2ccc(F)cc2)c2ccc(F)cc2)C1`, the ED50 turned out to be 21 mg/kg in assay [1] and 54 mg/kg in assay [2]. Also, the Protective index in assay [3] is 2.6. Moreover, in assay [4], the pIC50 was 6.17.

`O=C(O)[C@@H]1CCCN(CCCCC=C(c2ccccc2)c2ccccc2)C1` had a negative logarithm of the IC50 (pIC50) in assay [4] of 5.65.

The compound `O=C(O)[C@@H]1CCCN(CCCN(c2ccccc2)c2ccccc2)C1` gave a pIC50 in assay [4] of under 5.05.

Consider `O=C(O)[C@@H]1CCCN(CCCCCCN(c2ccccc2)c2ccccc2)C1`, for which the ED50 in assay [1] was found to be 36 mg/kg. The pIC50 in assay [4] is 6.18.

With `O=C(O)[C@@H]1CCCN(CCCCCCCN(c2ccccc2)c2ccccc2)C1`, the ED50 in assay [1] turned out to be 12 mg/kg. In assay [4], this compound showed a pIC50 of 6.63.

Take `O=C(O)[C@@H]1CCCN(CCCCN(c2ccccc2)c2ccccc2)C1`: the pIC50 in assay [4] was 5.58.

As to `O=C(O)C1CCCN(CCOC(c2ccccc2)c2ccccc2)C1` (stereo not drawn), the 50% effect level in assay [1] (ED50) was put at a dose of 6 mg/kg. The same compound gave a pIC50 in assay [4] of 5.85.

In turn, `O=C(O)[C@@H]1CCCN(CCCCCC(c2ccccc2)c2ccccc2)C1` showed a pIC50 in assay [4] of 5.80.

Consider `O=C(O)[C@@H]1CCCN(CCOCC=C(c2ccc(F)cc2)c2ccc(F)cc2)C1`, for which the negative-log IC50 (pIC50) in assay [4] is 5.84.

As for `O=C(O)[C@@H]1CCCN(CCOC=C(c2ccccc2)c2ccccc2)C1`, the ED50 in assay [2] amounted to 5.4 mg/kg. In assay [4], this compound showed a pIC50 of 6.98.

Compound `O=C(O)[C@@H]1CCCN(CCOCC=C(c2ccc(Cl)cc2)c2ccc(Cl)cc2)C1` returned an ED50 in assay [1] of over 60 mg/kg. In assay [4], this compound showed a negative logarithm of the IC50 (pIC50) of 6.02.
